In brackets after ≈: the same amount, converted by molar mass. Where two headings read alike, the source gives them in different places.
Key:
Micrococcus luteus [1] = conditions: previously shown; cited from earlier work
Neisseria gonorrhoeae [2] = conditions: previously shown; cited from earlier work
Micrococcus luteus [3] = experiment: Antimicrobial susceptibility, Micrococcus luteus; type: cell-based; conditions: read-out: MIC Micrococcus luteus
Outline: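 Broth microdilution susceptibility to an established standard for aerobic bacteria, strain Presque Isle 456. Test compound was reconstituted in a small volume of sterile DMSO and diluted in medium just before the assay. MIC was the lowest concentration that stopped all visible growth (optically clear). Assays were repeated on separate days.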

SW1736 cells = experiment: Anaplastic thyroid carcinoma cell line inhibition, SW1736; type: cell-based, human
[4] = tested on: human umbilical vein endothelial cells (HUVEC); experiment: HUVEC Matrigel cord formation assay; type: cell-based; conditions: 0.001 μg/mL, 24 h
tubulin = experiment: Inhibition of [3H]colchicine binding to tubulin; conditions: 10 μM compound, 1.0 μM tubulin, 5.0 μM [3H]colchicine
KAT-4 cells = experiment: Anaplastic thyroid carcinoma cell line inhibition, KAT-4; type: cell-based, human; conditions: for GI50: Homo sapiens, KAT-4, read-out: KAT-4 GI50
Outline: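 Growth inhibition by the NCI sulforhodamine B method. Cells were plated in RPMI1640 with 5% fetal bovine serum and grown 24 h. Serial dilutions of test compound were then added for 48 h. Plates were fixed with trichloroacetic acid, stained with sulforhodamine B and read by plate reader. GI50 is the concentration giving a 50% drop in net protein increase, calculated from optical density data.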

Neisseria gonorrhoeae [5] = experiment: Antimicrobial susceptibility, Neisseria gonorrhoeae; type: cell-based; conditions: for MIC: Neisseria gonorrhoeae, read-out: MIC Neisseria gonorrhoeae; for MIC Neisseria gonorrhoeae: broth microdilution
Outline: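 Neisseria gonorrhoeae ATCC 49226 tested by broth microdilution following standard bacterial dilution guidelines. MIC taken as the lowest concentration inhibiting all visible growth (optically clear). Assays repeated on separate days.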

## COc1ccc(/C=C\c2cc(OC)c(OC)c(OC)c2)cc1O [1a, combretastatin A-4]
Micrococcus luteus [1]
  MIC Micrococcus luteus: 25-100 μg/disk
Neisseria gonorrhoeae [2]
  MIC Neisseria gonorrhoeae: 25-100 μg/disk

## COc1ccc(/C=C\c2cc(OC)c(OC)c(OC)c2)cc1OP(=O)([O-])[O-].[Na+].[Na+] [1b, fosbretabulin]
Micrococcus luteus [1]
  MIC Micrococcus luteus: 25-100 μg/disk
Neisseria gonorrhoeae [2]
  MIC Neisseria gonorrhoeae: 25-100 μg/disk

## COc1ccc(/C=C\c2cc(I)c(OC)c(OC)c2)cc1O [9a, 3-Iodo-4,4′,5-trimethoxy-3′-hydroxy-Z-stilbene]
Micrococcus luteus [3]
  MIC: 2 to 4 mg/L (≈ 4.85 to 9.7 µM)
SW1736 cells
  times less active against the SW1736 line than against KAT-4: 100 ×
[4]
  cord lengths and junction numbers: markedly reduced
tubulin
  inhibition of colchicine binding to tubulin, % inhibition ± SD: 100 ± 0.8%

## COc1ccc(/C=C\c2cc(I)c(OC)c(I)c2)cc1O [9c, 3,5-Diiodo-4,4′-dimethoxy-3′-hydroxy-Z-stilbene]
Micrococcus luteus [3]
  MIC: 4 to 16 mg/L (≈ 7.87 to 31.5 µM)
SW1736 cells
  times less active against the SW1736 line than against KAT-4: 100 ×
KAT-4 cells
  GI50: 0.039 to 0.063 mg/L (≈ 0.0768 to 0.124 µM)
[4]
  cord lengths and junction numbers: markedly reduced
tubulin
  inhibition of colchicine binding to tubulin, % inhibition ± SD: 100 ± 0.3%

## COc1ccc(/C=C\c2cc(I)c(OC)c(OC)c2)cc1OP(=O)([O-])[O-].[K+].[K+] [11a, Potassium 3-Iodo-4,4′,5-trimethoxy-Z-stilbene 3′-O-phosphate]
KAT-4 cells
  GI50: 0.37 to 0.43 mg/L

## COc1ccc(/C=C\c2cc(I)c(OC)c(I)c2)cc1OP(=O)([O-])[O-].[K+].[K+] [12a, Potassium 3,5-Diiodo-4,4′dimethoxy-Z-stilbene 3′-O-phosphate]
Neisseria gonorrhoeae [5]
  MIC: 0.5 to 4 mg/L
KAT-4 cells
  GI50: 0.38 to 0.44 mg/L
KAT-4 cells; KAT-4
  times less inhibitory than the phenols 9a and 9c: 10 ×

## COc1ccc(/C=C\c2cc(I)c(OC)c(I)c2)cc1OP(=O)([O-])[O-].[Na+].[Na+] [12b, Sodium 3,5-Diiodo-4,4′-dimethoxy-Z-stilbene 3′-O-phosphate]
Neisseria gonorrhoeae [5]
  MIC: 32 to 64 mg/L

## COc1ccc(/C=C\c2cc(I)c(OC)c(I)c2)cc1OP(=O)([O-])[O-].[Li+].[Li+] [12c, Lithium 3,5-Diiodo-4,4′-dimethoxy-Z-stilbene 3′-O-phosphate]
Neisseria gonorrhoeae [5]
  MIC: 0.5 to 2 mg/L

## C1COCCN1.COc1ccc(/C=C\c2cc(I)c(OC)c(I)c2)cc1OP(=O)(O)O [12d, Morpholine 3,5-Diiodo-4,4′-dimethoxy-Z-stilbene 3′-O-phosphate]
Neisseria gonorrhoeae [5]
  MIC Neisseria gonorrhoeae: < 0.5 mg/L

## Glycine-OMe 3,5-Diiodo-4,4′-dimethoxy-Z-stilbene 3′-O-phosphate [12f]
Neisseria gonorrhoeae [5]
  MIC Neisseria gonorrhoeae: <0.5 to 1 mg/L

## Morpholine 3-Iodo-4,4′,5-trimethoxy-Z-stilbene 3′-O-phosphate [11d]
Neisseria gonorrhoeae [5]
  MIC Neisseria gonorrhoeae: 16 to 32 mg/L

## Piperdine 3,5-Diiodo-4,4′-dimethoxy-Z-stilbene 3′-O-phosphate [12e]
Neisseria gonorrhoeae [5]
  MIC Neisseria gonorrhoeae: < 0.5 mg/L

## Tris 3,5-Diiodo-4,4′dimethoxy-Z-stilbene 3′-O-phosphate [12h]
Neisseria gonorrhoeae [5]
  MIC Neisseria gonorrhoeae: <0.5 to 2 mg/L

## Tris 3-Iodo-4,4′,5-trimethoxy-Z-stilbene 3′-O-phosphate [11h]
Neisseria gonorrhoeae [5]
  MIC Neisseria gonorrhoeae: 32 to 64 mg/L

## Tryptophan-OMe 3,5-Diiodo-4,4′-dimethoxy-Z-stilbene 3′-O-phosphate [12g]
Neisseria gonorrhoeae [5]
  MIC Neisseria gonorrhoeae: < 0.5 mg/L

## Tryptophan-OMe 3-Iodo-4,4′,5-trimethoxy-Z-stilbene 3′-O-phosphate [11g]
Neisseria gonorrhoeae [5]
  MIC Neisseria gonorrhoeae: 4 to 8 mg/L
